Data published in ChEMBL document CHEMBL1128280, “Synthesis, topoisomerase I inhibitory activity, and in vivo evaluation of 11-azacamptothecin analogs” (J Med Chem, 1995).
≈ marks a conversion by molar mass, not a printed value.

Assays:
[1] = Aqueous solubility in pH 5 acetate buffer.; assay type: physicochemical
Outline: (§1)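 Excess solid equilibrated in 0.25 mL 0.1 M sodium acetate, pH 5.0, 25 °C, 24 h; filtered (0.22 μm); lactone and carboxylate forms separated by reverse-phase C-18 HPLC, mobile phase 40% organic/60% aqueous with 0.005 M tetrabutylammonium phosphate; quantified against calibration curves of standard peak areas.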

HT-29 = assay: (§2) Concentration required to inhibit 50% growth of human colon carcinoma cell line (HT-29); assay type: functional, cell-based
Outline: (§3)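 MTT microculture tetrazolium assay; cells grown in α-MEM with 15% heat-inactivated FBS, glutamine, pyruvate, insulin, nonessential amino acids, gentamycin, 37 °C, 5% CO2; adhered overnight, exposed to compound 48 h then fresh medium 48 h; 0.17 nM to 10 μM, quadruplicate; 4 h MTT, DMSO extraction; four-parameter logistic fit, usually single curve.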

Mus musculus [2] = assay: Delay in tumor growth in mice to 500% volume of day 1 relative to control at dose 200 mg/kg.; assay type: functional
Outline: (§4)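 Female nu/nu mice bearing subcutaneous flank HT-29 xenografts; single-bolus subcutaneous maximum tolerated dose first set in tumor-free mice by body weight loss, then split into three portions given over one day (N = 6); caliper volume = length × width²/2; T−C = difference in days for mean tumor volume to reach 500% of initial, treated vs controls.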

SK-OV-3 = assay: Concentration required to inhibit 50% growth of human ovarian cancer cell line(SK-OV-3) was measured; assay type: functional, cell-based; outline: as §3
SK-VLB = assay: Concentration required to inhibit 50% growth of vinblastine resistant ovarian cancer cell line(SKVLB); assay type: functional, cell-based; details: Homo sapiens; outline: as §3
[3] = Aqueous solubility determined in pH 5 acetate buffer; assay type: physicochemical; outline: as §1
[4] = as §2; assay type: functional, cell-based; outline: as §3
Mus musculus [5] = assay: Delay in tumor growth in mice to 500% volume of day 1 relative to control at dose 90 mg/kg.; assay type: functional; outline: as §4
Mus musculus [6] = assay: Delay in tumor growth in mice to 500% volume of day 1 relative to control at dose 54 mg/kg.; assay type: functional
Outline: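 Female nu/nu mice (18-24 g) with subcutaneous HT-29 flank xenografts, N = 6. Maximum tolerated single subcutaneous bolus first set by body weight loss in tumor-free nude mice. That dose was split into three portions given over one day. Tumor volume by calipers as length × width²/2. T−C is the delay, in days, for mean tumor volume to reach 500% of initial versus untreated controls.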

Mus musculus [7] = assay: Delay in tumor growth in mice to 500% volume of day 1 relative to control at dose 120 mg/kg.; assay type: functional; outline: as §4
Mus musculus [8] = assay: Delay in tumor growth in mice to 500% volume of day 1 relative to control at dose 146 mg/kg; assay type: functional; outline: as §4
Mus musculus [9] = assay: Delay in tumor growth in mice to 500% volume of day 1 relative to control at dose 100 mg/kg.; assay type: functional; outline: as §4
Mus musculus [10] = assay: Delay in tumor growth in mice to 500% volume of day 1 relative to control at dose 25 mg/kg.; assay type: functional; outline: as §4

In the case of `CC[C@@]1(O)C(=O)OCc2c1cc1n(c2=O)Cc2cc3ccccc3nc2-1` [CAMPTOTHECIN], the solubility [1] is reported as under 5 µg/mL.
With `CCc1c2c(nc3cnc(C#N)cc13)-c1cc3c(c(=O)n1C2)COC(=O)[C@]3(O)CC` the IC50 (HT-29) was 17 nM.
With `CCc1c2c(nc3cnccc13)-c1cc3c(c(=O)n1C2)COC(=O)[C@]3(O)CC` the solubility [1] was 10 µg/mL (≈ 0.0265 mM).
`CCOC(=O)c1cc2c(CC)c3c(nc2cn1)-c1cc2c(c(=O)n1C3)COC(=O)[C@]2(O)CC` gave an IC50 (HT-29) of 26 nM.
With `CC[C@@]1(O)C(=O)OCc2c1cc1n(c2=O)Cc2c-1nc1cnc(CN)cc1c2C` the IC50 (HT-29) was 123 nM, the T-C (Mus musculus [2]) was 3.4 days and the IC50 (SK-OV-3) was 17 nM. It also gave an IC50 (SK-VLB) of 42 nM and a solubility [3] of 7200 µg/mL (≈ 18.3 mM).
`CCc1c2c(nc3cnc(C(=N)N)cc13)-c1cc3c(c(=O)n1C2)COC(=O)[C@]3(O)CC` gave an IC50 [4] of 311 nM, a T-C (Mus musculus [5]) of 6 days and an IC50 (SK-OV-3) of 71 nM. It also gave a solubility [3] of over 3000 µg/mL.
For `CCc1c2c(nc3cnc(Br)cc13)-c1cc3c(c(=O)n1C2)COC(=O)[C@]3(O)CC`, the IC50 (HT-29) was 7 nM.
`CC[C@@]1(O)C(=O)OCc2c1cc1n(c2=O)Cc2cc3c(CN(C)C)c(O)ccc3nc2-1.Cl` [TOPOTECAN HYDROCHLORIDE] gave a T-C (Mus musculus [6]) of 10.3 days and a solubility [3] of 3100 µg/mL.
In the case of `CC[C@@]1(O)C(=O)OCc2c1cc1n(c2=O)Cc2c-1nc1cnc(Br)cc1c2C`, the IC50 (HT-29) is reported as 1 nM, the IC50 (SK-OV-3) is reported as 1 nM and the IC50 (SK-VLB) is reported as 0.5 nM.
Work on `CC[C@@]1(O)C(=O)OCc2c1cc1n(c2=O)Cc2c-1nc1c[n+]([O-])c(CN)cc1c2C` yielded an IC50 [4] of 731 nM, a T-C (Mus musculus [7]) of 5.3 days and an IC50 (SK-OV-3) of 66 nM. For the same compound, the solubility [3] was over 3000 µg/mL.
`CCc1c2c(nc3cnc(C#CCN)cc13)-c1cc3c(c(=O)n1C2)COC(=O)[C@]3(O)CC` showed an IC50 (HT-29) of 351 nM, a T-C (Mus musculus [8]) of 1.5 days and an IC50 (SK-OV-3) of 243 nM. For the same compound, the IC50 (SK-VLB) was 384 nM and the solubility [3] was 5700 µg/mL (≈ 13.2 mM).
`CC[C@@]1(O)C(=O)OCc2c1cc1n(c2=O)Cc2cc3cc[n+]([O-])cc3nc2-1` showed a solubility [1] of 300 µg/mL (≈ 0.821 mM).
Compound `CC[C@@]1(O)C(=O)OCc2c1cc1n(c2=O)Cc2c-1nc1cnc(C#CCN)cc1c2C` has an IC50 [4] of 355 nM and an IC50 (SK-OV-3) of 245 nM.
Compound `CCc1c2c(nc3cnc(CN)cc13)-c1cc3c(c(=O)n1C2)COC(=O)[C@]3(O)CC` has an IC50 (SK-OV-3) of 32 nM and an IC50 (SK-VLB) of 444 nM.
Work on `CCc1c2c(nc3c[n+](C)ccc13)-c1cc3c(c(=O)n1C2)COC(=O)[C@]3(O)CC.[I-]` yielded a solubility [1] of over 2500 µg/mL and a T-C (Mus musculus [9]) of 3.5 days.
In the case of `CCc1c2c(nc3cnc(C(=N)NO)cc13)-c1cc3c(c(=O)n1C2)COC(=O)[C@]3(O)CC`, the IC50 [4] is reported as 7 nM, the T-C (Mus musculus [10]) is reported as 15 days and the IC50 (SK-OV-3) is reported as 0.8 nM. For the same compound, the solubility [3] was over 3000 µg/mL.
